Assay results taken from PMC6218153 (Journal of Alzheimer's Disease Reports, 2018).
Marks after values point to notes of the source that are not given here. Where no end group is shown, it is not given here.

Legend:
[1] = Metabolic stability in human plasma; assay type: in vitro ADME
Method in brief: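 Test compound (100 μM stock in methanol) added to 1 μM final in plasma or brain homogenate (1:3 brain:PBS, w/v) and incubated at room temperature. Sampled at 15 and 30 min and 1, 2 and 4 h; time-zero samples pre-quenched with methanol. Proteins were methanol-precipitated; supernatant evaporated, reconstituted in 0.1% formic acid and analysed by LC/MS/MS. Duplicates per time point; results expressed as % of time 0.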

[2] = PK study in plasma and CSF after single IV, SC or IN dose; assay type: in vivo, rat
Method in brief: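 Cannulated rats (jugular vein, intracisternal; n = 6/route) received a single dose in PBS: IV or SC ~11 mg/kg over 1 min, or IN ~5.5 mg/kg, 10 μL per nostril at 6-min intervals over 18 min. K2EDTA plasma was taken pre-dose to 165 min and CSF pre-dose to 150/180 min. LC/MS/MS (ESI+, 1007.55 > 876.35) with noncompartmental PK; CL = Dose/AUC. CSF ratio = dose-normalised CSF AUC relative to IV.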

## DEEEDEEL [P8, DEEEDEEL]
[1]
  half-life: > 2 h
  remaining at 2 h, 1 μM: 63.1%
[2]; IN 5.5 mg/kg single dose, 5 min, Rat 1
  P8 concentration in plasma: 137 ng/mL
[2]; IN 5.5 mg/kg single dose, 5 min, Rat 2
  P8 concentration in plasma: 262 ng/mL
[2]; IN 5.5 mg/kg single dose, 5 min, Rat 3
  P8 concentration in plasma: 191 ng/mL
[2]; IN 5.5 mg/kg single dose, 10 min, Rat 2
  P8 concentration in CSF: 3.09 ng/mL
[2]; IN 5.5 mg/kg single dose, 10 min, Rat 3
  P8 concentration in CSF: 32.8 ng/mL
[2]; IN 5.5 mg/kg single dose, 15 min, Rat 1
  P8 concentration in plasma: 102 ng/mL
[2]; IN 5.5 mg/kg single dose, 15 min, Rat 2
  P8 concentration in plasma: 234 ng/mL
[2]; IN 5.5 mg/kg single dose, 15 min, Rat 3
  P8 concentration in plasma: 150 ng/mL
[2]; IN 5.5 mg/kg single dose, 25 min, Rat 1
  P8 concentration in plasma: 60.8 ng/mL
[2]; IN 5.5 mg/kg single dose, 25 min, Rat 2
  P8 concentration in plasma: 123^b ng/mL
[2]; IN 5.5 mg/kg single dose, 25 min, Rat 3
  P8 concentration in plasma: 90.6 ng/mL
[2]; IN 5.5 mg/kg single dose, 30 min, Rat 2
  P8 concentration in CSF: 1.03 ng/mL
[2]; IN 5.5 mg/kg single dose, 30 min, Rat 3
  P8 concentration in CSF: 1.95 ng/mL
[2]; IN 5.5 mg/kg single dose, 35 min, Rat 1
  P8 concentration in plasma: 53.7 ng/mL
[2]; IN 5.5 mg/kg single dose, 35 min, Rat 2
  P8 concentration in plasma: 85.9 ng/mL
[2]; IN 5.5 mg/kg single dose, 35 min, Rat 3
  P8 concentration in plasma: 66.0 ng/mL
[2]; IN 5.5 mg/kg single dose, 50 min, Rat 1
  P8 concentration in plasma: 66.1 ng/mL
[2]; IN 5.5 mg/kg single dose, 50 min, Rat 2
  P8 concentration in plasma: 67.7 ng/mL
[2]; IN 5.5 mg/kg single dose, 50 min, Rat 3
  P8 concentration in plasma: 45.1 ng/mL
[2]; IN 5.5 mg/kg single dose, 60 min, Rat 1
  P8 concentration in CSF: 1.18 ng/mL
[2]; IN 5.5 mg/kg single dose, 60 min, Rat 2
  P8 concentration in CSF: 0.632 ng/mL
[2]; IN 5.5 mg/kg single dose, 60 min, Rat 3
  P8 concentration in CSF: 1.28 ng/mL
[2]; IN 5.5 mg/kg single dose, 70 min, Rat 1
  P8 concentration in plasma: 37.6 ng/mL
[2]; IN 5.5 mg/kg single dose, 70 min, Rat 2
  P8 concentration in plasma: 55.3 ng/mL
[2]; IN 5.5 mg/kg single dose, 70 min, Rat 3
  P8 concentration in plasma: 32.1 ng/mL
[2]; IN 5.5 mg/kg single dose, 90 min, Rat 1
  P8 concentration in plasma: 32.2 ng/mL
[2]; IN 5.5 mg/kg single dose, 90 min, Rat 2
  P8 concentration in plasma: 42.8 ng/mL
[2]; IN 5.5 mg/kg single dose, 90 min, Rat 3
  P8 concentration in plasma: 20.7 ng/mL
[2]; IN 5.5 mg/kg single dose, 100 min, Rat 1
  P8 concentration in CSF: 0.537 ng/mL
[2]; IN 5.5 mg/kg single dose, 100 min, Rat 2
  P8 concentration in CSF: 2.39 ng/mL
[2]; IN 5.5 mg/kg single dose, 100 min, Rat 3
  P8 concentration in CSF: 0.532 ng/mL
[2]; IN 5.5 mg/kg single dose, 110 min, Rat 1
  P8 concentration in plasma: 26.0 ng/mL
[2]; IN 5.5 mg/kg single dose, 110 min, Rat 2
  P8 concentration in plasma: 27.0 ng/mL
[2]; IN 5.5 mg/kg single dose, 110 min, Rat 3
  P8 concentration in plasma: 13.9 ng/mL
[2]; IN 5.5 mg/kg single dose, 130 min, Rat 1
  P8 concentration in plasma: 33.2 ng/mL
[2]; IN 5.5 mg/kg single dose, 130 min, Rat 2
  P8 concentration in plasma: 15.0 ng/mL
[2]; IN 5.5 mg/kg single dose, 130 min, Rat 3
  P8 concentration in plasma: 14.3 ng/mL
[2]; IN 5.5 mg/kg single dose, 150 min, Rat 1
  P8 concentration in CSF: 0.581 ng/mL
[2]; IN 5.5 mg/kg single dose, 150 min, Rat 3
  P8 concentration in CSF: 1.16 ng/mL
[2]; IN 5.5 mg/kg single dose, 165 min, Rat 1
  P8 concentration in plasma: 32.7 ng/mL
[2]; IN 5.5 mg/kg single dose, 165 min, Rat 2
  P8 concentration in plasma: 14.9 ng/mL
[2]; IN 5.5 mg/kg single dose, 165 min, Rat 3
  P8 concentration in plasma: 17.1 ng/mL
[2]; IV 11.0 mg/kg single dose, 5 min, Rat 1
  P8 concentration in plasma: 102,000 ng/mL
[2]; IV 11.0 mg/kg single dose, 5 min, Rat 2
  P8 concentration in plasma: 45,300 ng/mL
[2]; IV 11.0 mg/kg single dose, 5 min, Rat 3
  P8 concentration in plasma: 43,600 ng/mL
[2]; IV 11.0 mg/kg single dose, 10 min, Rat 2
  P8 concentration in CSF: 50.1^c ng/mL
[2]; IV 11.0 mg/kg single dose, 10 min, Rat 3
  P8 concentration in CSF: 85.7^c ng/mL
[2]; IV 11.0 mg/kg single dose, 15 min, Rat 2
  P8 concentration in plasma: 12,600 ng/mL
[2]; IV 11.0 mg/kg single dose, 15 min, Rat 3
  P8 concentration in plasma: 8,460 ng/mL
[2]; IV 11.0 mg/kg single dose, 25 min, Rat 1
  P8 concentration in plasma: 4,250 ng/mL
[2]; IV 11.0 mg/kg single dose, 25 min, Rat 2
  P8 concentration in plasma: 5,650 ng/mL
[2]; IV 11.0 mg/kg single dose, 25 min, Rat 3
  P8 concentration in plasma: 3,230 ng/mL
[2]; IV 11.0 mg/kg single dose, 30 min, Rat 1
  P8 concentration in CSF: 42.5 ng/mL
[2]; IV 11.0 mg/kg single dose, 30 min, Rat 2
  P8 concentration in CSF: 48.2^c ng/mL
[2]; IV 11.0 mg/kg single dose, 30 min, Rat 3
  P8 concentration in CSF: 39.3 ng/mL
[2]; IV 11.0 mg/kg single dose, 35 min, Rat 1
  P8 concentration in plasma: 2,160 ng/mL
[2]; IV 11.0 mg/kg single dose, 35 min, Rat 2
  P8 concentration in plasma: 2,710 ng/mL
[2]; IV 11.0 mg/kg single dose, 35 min, Rat 3
  P8 concentration in plasma: 1,770 ng/mL
[2]; IV 11.0 mg/kg single dose, 50 min, Rat 1
  P8 concentration in plasma: 878 ng/mL
[2]; IV 11.0 mg/kg single dose, 50 min, Rat 2
  P8 concentration in plasma: 1,190 ng/mL
[2]; IV 11.0 mg/kg single dose, 50 min, Rat 3
  P8 concentration in plasma: 713 ng/mL
[2]; IV 11.0 mg/kg single dose, 60 min, Rat 1
  P8 concentration in CSF: 22.8 ng/mL
[2]; IV 11.0 mg/kg single dose, 60 min, Rat 2
  P8 concentration in CSF: 17.8 ng/mL
[2]; IV 11.0 mg/kg single dose, 60 min, Rat 3
  P8 concentration in CSF: 16.9 ng/mL
[2]; IV 11.0 mg/kg single dose, 70 min, Rat 1
  P8 concentration in plasma: 392 ng/mL
[2]; IV 11.0 mg/kg single dose, 70 min, Rat 2
  P8 concentration in plasma: 313 ng/mL
[2]; IV 11.0 mg/kg single dose, 70 min, Rat 3
  P8 concentration in plasma: 199 ng/mL
[2]; IV 11.0 mg/kg single dose, 100 min, Rat 1
  P8 concentration in CSF: 10.7 ng/mL
[2]; IV 11.0 mg/kg single dose, 100 min, Rat 2
  P8 concentration in CSF: 8.69 ng/mL
[2]; IV 11.0 mg/kg single dose, 100 min, Rat 3
  P8 concentration in CSF: 4.08 ng/mL
[2]; IV 11.0 mg/kg single dose, 110 min, Rat 1
  P8 concentration in plasma: 93.1 ng/mL
[2]; IV 11.0 mg/kg single dose, 110 min, Rat 2
  P8 concentration in plasma: 36.4 ng/mL
